# Bioassay records (PubChem BioAssay)
# proKLK7 act = proKLK7 zymogen activators, primary screen, biochemical, fluorescence intensity. Kallikrein-7 (Homo sapiens), P49862. purified proKLK7, EDANS-DABCYL substrate fluorescence; 100% is mature enzyme control, 0% vehicle. activation, % at 7 µM. 370,000 compounds, 0.9% hits;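 active means activation above the mean of all tested compounds plus 3 SD, computed per campaign excluding outliers beyond control limits, cut at about 13% in these data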
# Target sequence (P49862 whole entry, looked up): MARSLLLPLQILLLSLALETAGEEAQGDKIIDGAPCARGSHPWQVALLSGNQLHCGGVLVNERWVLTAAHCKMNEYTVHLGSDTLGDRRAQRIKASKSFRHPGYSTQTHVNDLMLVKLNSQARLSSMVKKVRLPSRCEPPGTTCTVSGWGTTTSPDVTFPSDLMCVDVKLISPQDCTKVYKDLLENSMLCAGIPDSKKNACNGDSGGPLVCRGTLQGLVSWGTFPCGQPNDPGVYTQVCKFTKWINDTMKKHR
# Rce1 inh = yeast Rce1p protease inhibitors, primary screen, biochemical, fluorescence, cell-free homogeneous | yeast membranes, quenched prenylated peptide cleavage fluorescence | calls only | 290,000 compounds, 0.27% hits | AID 2563, 2010;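 active means fall in fluorescence gain of 50% or more versus controls, with final raw signal at or below 3038400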;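 further: plate controls were neutral control wells for no effect and wells lacking membranes for full effect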
# Target sequence (Q03530 whole entry, looked up): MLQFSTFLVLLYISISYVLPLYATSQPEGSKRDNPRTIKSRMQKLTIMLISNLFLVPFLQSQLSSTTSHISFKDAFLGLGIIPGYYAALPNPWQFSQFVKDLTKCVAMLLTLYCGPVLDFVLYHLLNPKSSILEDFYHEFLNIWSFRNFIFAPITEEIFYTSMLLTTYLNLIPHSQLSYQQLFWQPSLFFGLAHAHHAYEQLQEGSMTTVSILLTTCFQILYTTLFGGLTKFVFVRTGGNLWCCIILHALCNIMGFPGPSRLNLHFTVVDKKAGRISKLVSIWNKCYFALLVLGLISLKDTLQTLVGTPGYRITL
# Yeast superoxide = reduction of superoxide in aged yeast, primary screen, HTS; S. cerevisiae aged cells, superoxide DHE fluorescence; hits give low values; superoxide response (% of plate mean), % at 10 µM; AID 2690, 2010; 330,000 compounds, 0.18% hits;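 active means superoxide response under a set limit, about three screen SD below normal, cut at about 65% in these data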;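 further: yeast aged for seven days with compound at 30 °C before DHE staining; 100% = average MFI of all compound-treated wells on the plate with controls excluded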
# V-ATPase pHluor = regulators of yeast V-ATPase proton pumping, primary screen, pHLuorin cytosolic pH fluorescence. S. cerevisiae. response, % at 10 µM. 350,000 compounds, 0.37% hits. AID 504577, 2011; in the data active means response mostly above about 7.3%, no sharp cut-off; inactive means mostly below about 5.4%; further: actives read high
# beta cell repl = inducers of MIN6 beta-cell proliferation, primary screen, ATP luminescence, uHTS; proliferation, % at 10 µM; AID 2380, 2010; MIN6 cells proliferation, ATPlite luminescence, 48 h; cells starved in 0.2% serum; 100% = growth in 10% serum; 330,000 compounds, 0.29% hits;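 active means compounds whose signal lies at least 3.5 SD above the mean of all wells on their plate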;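 further: 0% = DMSO-treated cells in low-serum medium and 100% = 10% serum control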
# T cell modulator = modulators of CD8 T cell-vesicle binding, primary screen, mouse 2C CD8+ T cells, flow cytometry. response (vesicle binding), % at 7 µM. AID 2052, 2009. 330,000 compounds, 0.068% hits. 2C CD8+ T cell-vesicle binding; hits give low values;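 active means response, share of CD8 T cells binding vesicles, and their 90th percentile fluorescence all below set limits, cut at about 80% in these data, passing the limit was not always enough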;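 further: values below 100% mean blocked vesicle binding to the CD8+ T cells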
#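 Material: murine 2C transgenic CD8+ T lymphocytes / Also added: QL9-peptide-loaded Drosophila micro-vesicles bearing Ld, ICAM-1 and B7-1 / Schedule: binding step 1.5 h, 37 °C, antibody labelling 20 min, ice / Signal: flow cytometry, PE anti-B7-1 (FL2) versus Alexa647 anti-CD8 (FL8), PFA-fixed / Evaluation: percent CD8+ FL2 mean versus row control / Benchmarks: naked versus QL9-loaded vesicles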
# V-ATPase pH SP = yeast V-ATPase proton pumping modulators, confirmation, S. cerevisiae, pH-sensitive GFP, second cherry-pick; AID 602197, 2012; S. cerevisiae pHLuorin cytosolic pH, V-ATPase proton transport; response, % at 10 µM; shares compounds with V-ATPase pHluor; 980 compounds, 2% hits; in the data active means response above about 24%;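 further: plate controls were vehicle wells for no effect and positive control wells for full effect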
# Active calls of the source: *; i = inactive; · = no result shown. Only some compounds are listed: those with a hit (about 1.9% of all), similar ones and a draw of the others.
SMILES,proKLK7 act,Rce1 inh,Yeast superoxide,V-ATPase pHluor,beta cell repl,T cell modulator,V-ATPase pH SP
C[C@H](O)[C@@H]1CN2CCc3c([nH]c4cccc(-c5ccccc5)c34)[C@@H]2C[C@@H]1N(C)C(=O)C1CCCCC1,5,·,·,·,·,·,·
O=C(CCc1nc2sc3c(c2c(=O)[nH]1)CCCC3)NCCOc1ccccc1,0,i,102,1,2,428,·
COCCNC(=S)N(C)[C@H]1C[C@H]2c3[nH]c4c(-c5ccc6c(c5)OCO6)cccc4c3CCN2C(=O)[C@H]1[C@H](C)O,0,·,·,·,·,·,·
COc1ccc(Br)cc1S(=O)(=O)NCc1ccccc1,0,i,110,1,0,525,·
O=C(c1cc2nc(-c3ccco3)cc(C(F)(F)F)n2n1)N1CCCCCC1,4,i,97,1,-1,403,·
Nc1[nH]c2cc(C(F)(F)F)ccc2c1C(=O)NCc1ccc(F)cc1,0,·,·,·,·,·,·
COc1cc2c3nc4n(c(=O)c3n(CC(=O)N3CCCC3)c2cc1OC)CCS4,-1,·,·,-4,·,·,·
CC(CNc1ccc(Cl)cc1)(CNc1ccc(Cl)cc1)[N+](=O)[O-],0,·,·,8.8*,·,·,2
O=C(C1CCCN(S(=O)(=O)c2cccc3ccccc23)C1)N1CCN(Cc2ccccc2)CC1 (stereo unspecified),1,·,·,·,·,·,·
O=C(NC1CCCCC1)Sc1ccc(Cl)cc1,1,i,91,8.0*,-3,516,8
CCn1c(=N)n(CC(O)c2ccccc2)c2ccccc21 (stereo unspecified),0,i,99,28*,1,691,1
Cc1ccn2c(NC(C)(C)C)c(-c3cccs3)nc2c1,-7,i,99,-2,3,158,·
COc1ccccc1Nc1nnc(C)c(=O)[nH]1,0,i,94,6,-2,604,·
CCOc1ccc(NC(=S)NCc2nc3ccccc3[nH]2)cc1,0,i,105,11*,0,344,-1
CC(=O)NC(=S)Nc1cccc2c(C)cc(C)nc12,0,i,81,-2,-1,444,·
COc1ccc(Oc2c(C)oc3cc(OC(=O)N4CCOCC4)ccc3c2=O)cc1,0,i,95,1,-4,·,·
O=C(Nc1ccc2cccnc2c1)c1ccc(Br)cc1,-2,i,100,0,0,177,·
CCn1c(COc2cccc(OC)c2)nnc1SCC(=O)NC1CCCC1,0,i,·,-1,0,·,·
CCCCn1cc([N+](=O)[O-])nc1C,0,i,90,-3,3,267,·
COc1cccc(-c2ncc3ccccn23)c1,0,i,90,1,0,128,·
Cc1cc(=O)oc2cc(OC(C)C)ccc12,2,i,99,1,-2,426,·
Cc1nn(CC(=O)OCC(=O)NCCc2ccc(F)cc2)c(C)c1[N+](=O)[O-],1,·,89,9.9*,0,277,-4
Cc1cccc(C(=O)NCC(=O)N2CCN(c3ccccn3)CC2)c1,0,·,86,-4,5,316,·
CCN1CCN(Cc2c(O)ccc3c2O/C(=C\C=C\c2ccccc2OC)C3=O)CC1,3,i,117,2,-5,279,·
Cn1c(SCC(=O)NC2(C#N)CCCCC2)nnc1-c1cccnc1,0,i,84,9.3*,-1,i,1
SMILES,proKLK7 act,Rce1 inh,Yeast superoxide,V-ATPase pHluor,beta cell repl,T cell modulator,V-ATPase pH SP
CCn1c(=O)c2cc(C(=O)N(C)c3cc(C)ccc3OC)sc2c2ccccc21,0,i,85,-3,-3,249,·
O=C(NCc1ccc(Cl)c(Cl)c1)c1cc(C2CCCCN2C(=O)c2ccccn2)on1 (stereo unspecified),0,·,·,·,·,·,·
COc1ccc(OC)c(C(=O)c2coc3ccc(O)c(CN(C)C)c23)c1,-1,i,115,2,-2,258,·
CC(=O)c1cccc(S(=O)(=O)N2CCN(c3ccccc3F)CC2)c1,0,i,107,12*,-1,463,-1
COCc1cc(N2CCN(C(=O)OC(C)(C)C)C[C@@H]2C)ccc1N1CC[C@H](O)C1,1,·,·,·,·,·,·
CCOC(=O)c1[nH]c(=O)c2ccccc2c1O,6,i,131,-6,0,282,2
Cc1cc(C)n2nc(SCC(=O)N(CCC#N)c3ccc(F)cc3)nc2n1,1,·,90,-1,2,145,·
Cc1ccc(C(=O)Nc2ccc(N3CCCCC3)cc2)cc1,0,·,94,9.9*,-3,484,3
N#CC(=C1CCCC1)c1nc(-c2ccccc2)cs1,0,i,95,9.7*,-2,192,-4
NNC(=O)c1ccc(N2CCc3ccccc32)c([N+](=O)[O-])c1,1,i,81,1,1,210,·
CCOC(=O)c1c(C)nc2ccccc2c1C,0,i,100,-3,-1,237,1
Cc1ccc(-c2nnc(SCc3ccc([N+](=O)[O-])cc3)n2-c2ccccc2)cc1,1,·,·,·,·,·,·
CCOc1cc(C(=O)Nc2cc(OC)cc(OC)c2)ccc1OCC(=O)N1CCOCC1,0,·,95,1,1,357,·
COc1ccccc1N1CC(C(=O)Nc2ccccc2N2CCCC2)CC1=O (stereo unspecified),0,i,96,7.6*,4,404,1
COc1ccc(C)cc1S(=O)(=O)NCC(c1ccc2c(c1)OCO2)N1CCOCC1 (stereo unspecified),0,i,105,11*,-2,338,-4
CCOc1ccc(C(=O)Nc2cc3c(cc2N2CCCC2)n(CC)c(=O)n3CC)cc1OCC,7,i,112,1,1,185,·
Cc1cc(C)c2cccc(N)c2n1,-1,i,111,31*,-3,835,0
CCOC(=O)Cn1c(=O)cc(C)c2ccccc21,0,i,98,-6,0,241,-1
CCCCCCC12C(=Cc3cc4c(cc31)OCCO4)c1cc(OC)c(OC)cc1C(CC(=O)O)N2C(=O)OC (stereo unspecified),1,·,·,·,·,·,·
